Measured values as given in ChEMBL document CHEMBL1127289, “DNA-directed alkylating agents. 6. Synthesis and antitumor activity of DNA minor groove-targeted aniline mustard analogues of pibenzimol (Hoechst 33258)” (J Med Chem, 1994).
The source made the active and inactive calls.

Assays:
[1] = system: CHO-AA8; assay: Concentration of the drug to inhibit chinese hamster ovary derived cell (AA8) growth in culture; format: functional, cell-based; settings: Cricetulus griseus
Procedure, shortened: (§1)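 AA8 (wild-type) and UV4 (mutant) lines maintained in log phase in Alpha MEM with 10% fetal calf serum. Drug exposure for 18 h, ended by three washes in fresh medium, then a further 72 h growth. Cell density read by methylene blue staining. IC50 is the nominal concentration giving 50% of control density, with eight controls per plate. HF = IC50(AA8)/IC50(UV4).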

[2] = system: Nucleic Acid; assay: (§2) Intrinsic association constant for reversible binding of compounds to calf thymus DNA at 20 degree C; format: functional; design: scale not given here; settings: Bos taurus
[3] = species: Mus musculus; assay: Tested for percentage increase in lifespan of drug-treated tumor-bearing animals when treated at optimal dose; format: functional
Procedure, shortened: (§3)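 P388 leukemia: 10^6 tumor cells inoculated intraperitoneally. 24 h later (day 1), a single intraperitoneal dose in 0.1 mL of 30% v/v EtOH/water. The optimal dose is given in mg/kg. ILS is the percentage increase in lifespan at the optimal dose; ILS > 20% is considered significant. Groups of 6 animals, with long-term survivors counted.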

[4] = system: Mus musculus; assay: Tested for the intraperitoneal optimal dose of 0.1 mL in tumor cells; format: functional; procedure, shortened: as §3
[5] = system: P388; assay: Concentration of the drug to inhibit wild type P388 murine leukemia cell growth in culture; format: functional, cell-based; settings: Mus musculus
Procedure, shortened: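 P388 cells maintained in log phase in RPMI 1640 with 10% fetal calf serum. Drug present throughout 72 h growth. Final density read by a modified MTT method. IC50 is the nominal concentration reducing cell density to 50% of controls, with eight control cultures per plate.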

[6] = (§4) Hypersensitivity factor(HF) was determined as ratio of IC50(AA8) to IC50(UV4); format: functional; procedure, shortened: as §1
[7] = species: Mus musculus; assay: Tested for percentage increase in lifespan of drug-treated tumor-bearing animals when treated at optimal dose; Inactive; format: functional, organism-based; procedure, shortened: as §3
[8] = system: CHO-AA8; assay: as §4; format: functional, Cricetulus griseus; procedure, shortened: as §1
[9] = system: Nucleic Acid; assay: as §2; format: nucleic-acid assay; settings: Bos taurus
[10] = species: Mus musculus; assay: Tested for percentage increase in lifespan of drug-treated tumor-bearing animals when treated at optimal dose; NA=Inactive; format: functional, organism-based; procedure, shortened: as §3

CN1CCN(c2ccc3[nH]c(-c4ccc5[nH]c(CCCCCCc6ccc(N(CCCl)CCCl)cc6)nc5c4)nc3c2)CC1
IC50 [1]: 400 nM
DNA binding [2]: 3.89 M⁻¹
ILS [3]: 23%
OD [4]: 8.9 mg/kg
IC50 [5]: 60 nM
Ratio [6]: 20

CCN(CCCl)c1cc(CN(C)C)cc(NC(=O)c2ccc(C(=O)Nc3cc(CN(C)C)cc(N(CC)CCCl)c3)cc2)c1
IC50 [5]: 7000 nM

CN1CCN(c2ccc3[nH]c(-c4ccc5[nH]c(CCc6ccc(N(CCCl)CCCl)cc6)nc5c4)nc3c2)CC1
IC50 [1]: 330 nM
DNA binding [2]: 6.3 M⁻¹
ILS [3]: 52%
OD [4]: 3.9 mg/kg
IC50 [5]: 10 nM
Ratio [6]: 47

CN1CCN(c2ccc3[nH]c(-c4ccc5[nH]c(CCCc6ccc(N(CCCl)CCCl)cc6)nc5c4)nc3c2)CC1
IC50 [1]: 1320 nM
DNA binding [2]: 4.55 M⁻¹
ILS [7]: inactive
OD [4]: 5.9 mg/kg
IC50 [5]: 20 nM
Ratio [6]: 46

CCN(CC)c1ccc(-c2nc3cc(-c4nc5cc(N6CCN(C)CC6)ccc5[nH]4)ccc3[nH]2)cc1
IC50 [1]: 10000 nM
Ratio [8]: 1.5
DNA binding [9]: 6.24 log M-1
ILS [3]: 50%
OD [4]: 20 mg/kg
IC50 [5]: 1200 nM

CN1CCN(c2ccc3[nH]c(-c4ccc5[nH]c(-c6ccc(N(CCCl)CCCl)cc6)nc5c4)nc3c2)CC1
IC50 [1]: 1680 nM
Ratio [8]: 24
DNA binding [9]: 7.52 log M-1
ILS [3]: 106%
OD [4]: 30 mg/kg
IC50 [5]: 800 nM

CN1CCN(c2ccc3[nH]c(-c4ccc5[nH]c(-c6ccc(O)cc6)nc5c4)nc3c2)CC1 [HOECHST 33258]
DNA binding [9]: 1.82 log M-1
ILS [10]: inactive
OD [4]: 20 mg/kg
IC50 [5]: 1200 nM

CN1CCN(c2ccc3[nH]c(-c4ccc5[nH]c(Cc6ccc(N(CCCl)CCCl)cc6)nc5c4)nc3c2)CC1
IC50 [1]: 1500 nM
DNA binding [2]: 6.73 M⁻¹
ILS [3]: 71%
OD [4]: 13.3 mg/kg
IC50 [5]: 850 nM
Ratio [6]: 59

CN1CCN(c2ccc3[nH]c(-c4ccc5[nH]c(-c6ccc(N(C)CCCl)cc6)nc5c4)nc3c2)CC1
IC50 [1]: 5750 nM
ILS [3]: 86%
OD [4]: 30 mg/kg
IC50 [5]: 500 nM
Ratio [6]: 14
